Measurements: ChEMBL document CHEMBL3352325, “Synthesis and biological evaluation of novel aniline-derived asiatic acid derivatives as potential anticancer agents” (Eur J Med Chem, 2014)
pIC50: −log10 of the molar value.

Assays:
[1] = test system: MGC-803; assay: Cytotoxicity against human MGC803 cells after 48 hrs by MTT assay; format: functional, cell-based; details: MGC-803, 48 h
Summary of the method: (§1)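 Cells grown in medium with 10% heat-inactivated FBS, 5% CO2, 37 °C. Compounds given in medium with 1% DMSO at 1.25–20 graded concentrations; 1% DMSO medium served as control. MTT (5 mg/mL) added, formazan dissolved in DMSO, absorbance read at 570/630 nm. Survival expressed relative to negative control. IC50 by Bliss method (n=5), at least three independent experiments, mean ± SD.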

[2] = test system: HUVEC; assay: Cytotoxicity against human HUVEC cells after 48 hrs by MTT assay; format: cell-based; summary of the method: as §1
[3] = Cytotoxicity against human SMMC-7404 cells after 48 hrs by MTT assay; format: functional, cell-based; details: SMMC-7404, 48 h; summary of the method: as §1
[4] = test system: NCI-H460; assay: Cytotoxicity against human NCI-H460 cells after 48 hrs by MTT assay; format: functional, cell-based; details: NCI-H460, 48 h; summary of the method: as §1
[5] = test system: HeLa; assay: Cytotoxicity against human HeLa cells after 48 hrs by MTT assay; format: functional, cell-based; summary of the method: as §1
[6] = test system: HepG2; assay: Cytotoxicity against human HepG2 cells after 48 hrs by MTT assay; format: functional, cell-based; details: HepG2, 48 h; summary of the method: as §1

Compound | pIC50 [1] | pIC50 [2] | pIC50 [3] | pIC50 [4] | pIC50 [5] | pIC50 [6]
C[C@H]1[C@H](C)CC[C@]2(C(=O)Nc3cccc(Br)c3)CC[C@]3(C)C(=CC(=O)[C@@H]4[C@@]5(C)C[C@@H](O)[C@H](O)[C@@](C)(CO)[C@@H]5CC[C@]43C)[C@H]12 | 4.81 | < 4.00 | 4.65 | 4.60 | 4.79 | 4.69
C[C@H]1[C@H](C)CC[C@]2(C(=O)Nc3ccc(Cl)cc3)CC[C@]3(C)C(=CC(=O)[C@@H]4[C@@]5(C)C[C@@H](O)[C@H](O)[C@@](C)(CO)[C@@H]5CC[C@]43C)[C@H]12 | 4.65 | < 4.00 | 4.76 | 4.89 | 4.88 | 4.53
Cc1cccc(NC(=O)[C@]23CC[C@@H](C)[C@H](C)[C@H]2C2=CC(=O)[C@@H]4[C@@]5(C)C[C@@H](O)[C@H](O)[C@@](C)(CO)[C@@H]5CC[C@@]4(C)[C@]2(C)CC3)c1 | 4.67 | < 4.00 | 4.79 | 4.66 | 4.84 | 4.71
C[C@H]1[C@H](C)CC[C@]2(C(=O)Nc3ccccc3F)CC[C@]3(C)C(=CC(=O)[C@@H]4[C@@]5(C)C[C@@H](O)[C@H](O)[C@@](C)(CO)[C@@H]5CC[C@]43C)[C@H]12 | 4.70 | < 4.00 | 4.63 | 4.21 | 4.49 | < 4.00
Cc1ccc(C)c(NC(=O)[C@]23CC[C@@H](C)[C@H](C)[C@H]2C2=CC(=O)[C@@H]4[C@@]5(C)C[C@@H](O)[C@H](O)[C@@](C)(CO)[C@@H]5CC[C@@]4(C)[C@]2(C)CC3)c1 | 4.68 | < 4.00 | 4.80 | 4.56 | 4.80 | 4.59
C[C@H]1[C@H](C)CC[C@]2(C(=O)Nc3ccc(Br)cc3)CC[C@]3(C)C(=CC(=O)[C@@H]4[C@@]5(C)C[C@@H](O)[C@H](O)[C@@](C)(CO)[C@@H]5CC[C@]43C)[C@H]12 | 4.69 | < 4.00 | < 4.00 | 4.51 | 4.73 | 4.67
C[C@H]1[C@H](C)CC[C@]2(C(=O)Nc3ccc(Cl)c(Cl)c3)CC[C@]3(C)C(=CC(=O)[C@@H]4[C@@]5(C)C[C@@H](O)[C@H](O)[C@@](C)(CO)[C@@H]5CC[C@]43C)[C@H]12 | 4.86 | < 4.00 | 4.76 | 4.67 | 4.91 | 4.86
C[C@H]1[C@H](C)CC[C@]2(C(=O)Nc3ccccc3)CC[C@]3(C)C(=CC(=O)[C@@H]4[C@@]5(C)C[C@@H](O)[C@H](O)[C@@](C)(CO)[C@@H]5CC[C@]43C)[C@H]12 | < 4.00 | < 4.00 | < 4.00 | 4.92 | 4.57 | < 4.00
C[C@H]1[C@H](C)CC[C@]2(C(=O)Nc3ccc(F)cc3)CC[C@]3(C)C(=CC(=O)[C@@H]4[C@@]5(C)C[C@@H](O)[C@H](O)[C@@](C)(CO)[C@@H]5CC[C@]43C)[C@H]12 | 4.58 | < 4.00 | < 4.00 | 4.50 | 4.68 | < 4.00
COc1ccccc1NC(=O)[C@]12CC[C@@H](C)[C@H](C)[C@H]1C1=CC(=O)[C@@H]3[C@@]4(C)C[C@@H](O)[C@H](O)[C@@](C)(CO)[C@@H]4CC[C@@]3(C)[C@]1(C)CC2 | 4.72 | < 4.00 | 4.79 | 4.73 | 4.46 | 4.96
COc1ccc(NC(=O)[C@]23CC[C@@H](C)[C@H](C)[C@H]2C2=CC(=O)[C@@H]4[C@@]5(C)C[C@@H](O)[C@H](O)[C@@](C)(CO)[C@@H]5CC[C@@]4(C)[C@]2(C)CC3)cc1 | 4.52 | < 4.00 | < 4.00 | < 4.00 | < 4.00 | 4.78
O=c1[nH]cc(F)c(=O)[nH]1 [FLUOROURACIL] | – | – | 4.40 | – | – | 4.52
